Results reported in ChEMBL document CHEMBL4184290, “Design, synthesis, and discovery of 5-((1,3-diphenyl-1H-pyrazol-4-yl)methylene)pyrimidine-2,4,6(1H,3H,5H)-triones and related derivatives as novel inhibitors of mPGES-1” (Bioorg Med Chem Lett, 2018).
pIC50: −log10 of the molar value.

Tests used:
[1] = tested on: COX1/COX2; assay: Inhibition of ovine COX1/human COX2 assessed as reduction in PGF2alpha production at 100 uM preincubated for 10 mins followed by arachidonic acid substrate addition measured after 2 mins by colorimetric assay relative to control; conditions: sheep (COX1) / human (COX2), ovine COX1/human COX2 enzyme, probe arachidonic acid
[2] = molecular target: T1, Prostaglandin E synthase (Homo sapiens) (UniProt O14684); assay: Inhibition of human mPGES1 expressed in 293 cell microsomes at 10 uM preincubated for 15 mins followed by PGH2 substrate addition measured after 3 secs by enzyme immunoassay relative to control
T1 sequence (whole entry): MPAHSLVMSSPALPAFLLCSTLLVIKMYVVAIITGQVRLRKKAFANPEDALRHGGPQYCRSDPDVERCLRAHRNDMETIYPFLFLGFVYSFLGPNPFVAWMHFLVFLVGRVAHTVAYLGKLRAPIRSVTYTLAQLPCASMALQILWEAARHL
In short: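 Single-point screen at 10 μM against human mPGES-1, reported as % inhibition. Only compounds reaching the ≥70% cutoff went on to IC50 determination. Data are means ± SD from triplicate determinations.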

[3] = molecular target: T2, Prostaglandin E synthase (Homo sapiens, UniProt O14684); assay: Inhibition of human mPGES1 expressed in 293 cell microsomes preincubated for 15 mins followed by PGH2 substrate addition measured after 3 secs by enzyme immunoassay
T2 sequence (O14684 whole entry): T1 sequence (whole entry)
In short: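 Compounds were first screened against human mPGES-1 at 10 μM, and IC50 values were determined only for those giving ≥70% inhibition. Protein preparation and assay followed earlier reports. Values are means ± SD of single determinations run in triplicate.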

## CCCCOc1ccc(-c2nn(-c3ccc(Cl)cc3)cc2C=C2C(=O)NC(=S)NC2=O)cc1
[1]
  inhibition at 2 min, 100 µM: 4.4%
[2]
  inhibition: > 70%

## O=C1NC(=O)C(=Cc2cn(-c3ccc(Cl)cc3)nc2-c2ccccc2)C(=O)N1
[3]
  pIC50: 6.47
[2]
  inhibition: > 70%

## O=C1NC(=O)C(=Cc2cn(-c3ccc(Cl)cc3)nc2-c2ccc(OCc3ccccc3)cc2)C(=O)N1
[3]
  pIC50: 6.22
[2]
  inhibition: > 70%

## O=C1NC(=S)NC(=O)C1=Cc1cn(-c2ccc(Cl)cc2)nc1-c1ccc(OCc2ccccc2)cc1
[3]
  pIC50: 6.10
[2]
  inhibition: > 70%

## CCCCCCOc1ccc(-c2nn(-c3ccc(Cl)cc3)cc2/C=C2/SC(=O)NC2=O)cc1
[3]
  pIC50: 5.86
[2]
  inhibition: > 70%

## CCCCOc1ccc(-c2nn(-c3ccccc3)cc2C=C2C(=O)NC(=O)NC2=O)cc1
[2]
  inhibition: > 70%

## CCOc1ccc(-c2nn(-c3ccc(Cl)cc3)cc2/C=C(\C#N)C(=O)O)cc1
[3]
  pIC50: 6.55
[2]
  inhibition: > 70%

## CCCCCCOc1ccc(-c2nn(-c3ccc(Cl)cc3)cc2C=C2C(=O)NC(=S)NC2=O)cc1
[1]
  inhibition at 2 min, 100 µM: 0.7%
[2]
  inhibition: > 70%

## CCCCCCOc1ccc(-c2nn(-c3ccc(Cl)cc3)cc2/C=C(\C#N)C(=O)O)cc1
[1]
  inhibition at 2 min, 100 µM: 19%
[3]
  pIC50: 7.08
[2]
  inhibition: > 70%

## CCCCCCOc1ccc(-c2nn(-c3ccc(Cl)cc3)cc2C=C(C#N)C#N)cc1
[2]
  inhibition: 64%

## CCCCCCCCCCOc1ccc(-c2nn(-c3ccc(Cl)cc3)cc2C=C2C(=O)NC(=S)NC2=O)cc1
[1]
  inhibition at 2 min, 100 µM: 11%
[2]
  inhibition: > 70%

## O=C1NC(=S)NC(=O)C1=Cc1cn(-c2ccc(Cl)cc2)nc1-c1ccccc1
[3]
  pIC50: 6.25
[2]
  inhibition: > 70%

## CCOc1ccc(-c2nn(-c3ccc(Cl)cc3)cc2/C=C2/SC(=S)NC2=O)cc1
[3]
  pIC50: 5.98
[2]
  inhibition: > 70%

## CCCCCCCCOc1ccc(-c2nn(-c3ccc(Cl)cc3)cc2C=C2C(=O)NC(=S)NC2=O)cc1
[1]
  inhibition at 2 min, 100 µM: 0%
[2]
  inhibition: > 70%

## CCCCCCCCCCOc1ccc(-c2nn(-c3ccc(Cl)cc3)cc2C=C2C(=O)NC(=O)NC2=O)cc1
[2]
  inhibition: > 70%

## CCCCOc1ccc(-c2nn(-c3ccccc3)cc2C=C2C(=O)NC(=S)NC2=O)cc1
[1]
  inhibition at 2 min, 100 µM: 16%
[2]
  inhibition: > 70%

## CCCCOc1ccc(-c2nn(-c3ccc(Cl)cc3)cc2C=C2C(=O)NC(=O)NC2=O)cc1
[2]
  inhibition: > 70%

## CCCCCCCCOc1ccc(-c2nn(-c3ccc(Cl)cc3)cc2C=C2C(=O)NC(=O)NC2=O)cc1
[2]
  inhibition: > 70%

## CCOc1ccc(-c2nn(-c3ccc(Cl)cc3)cc2/C=C(\C#N)C(N)=O)cc1
[2]
  inhibition: 32%

## CCOc1ccc(-c2nn(-c3ccc(Cl)cc3)cc2C=C2C(=O)NC(=S)NC2=O)cc1
[1]
  inhibition at 2 min, 100 µM: 1%
[2]
  inhibition: > 70%

## CCOc1ccc(-c2nn(-c3ccc(Cl)cc3)cc2/C=C2/SC(=O)N(CC(=O)O)C2=O)cc1
[1]
  inhibition at 2 min, 100 µM: 6.8%
[3]
  pIC50: 7.39
[2]
  inhibition: > 70%

## CCCCCCOc1ccc(-c2nn(-c3ccc(Cl)cc3)cc2/C=C2/SC(=O)N(CC(=O)O)C2=O)cc1
[1]
  inhibition at 2 min, 100 µM: 1.2%
[3]
  pIC50: 7.44
[2]
  inhibition: > 70%

## CCCCCCOc1ccc(-c2nn(-c3ccc(Cl)cc3)cc2C=C2C(=O)NC(=O)NC2=O)cc1
[2]
  inhibition: > 70%

## CCOc1ccc(-c2nn(-c3ccc(Cl)cc3)cc2/C=C2/SC(=O)NC2=O)cc1
[3]
  pIC50: 5.80
[2]
  inhibition: > 70%

## CCCCCCOc1ccc(-c2nn(-c3ccc(Cl)cc3)cc2/C=C(\C#N)C(N)=O)cc1
[2]
  inhibition: 14%

## CCCCCCOc1ccc(-c2nn(-c3ccc(Cl)cc3)cc2/C=C2/SC(=S)NC2=O)cc1
[3]
  pIC50: 5.76
[2]
  inhibition: > 70%

## CCOc1ccc(-c2nn(-c3ccc(Cl)cc3)cc2C=C(C#N)C#N)cc1
[2]
  inhibition: 51%

## CCOc1ccc(-c2nn(-c3ccc(Cl)cc3)cc2C=C2C(=O)NC(=O)NC2=O)cc1
[2]
  inhibition: > 70%
